In series [1] the target is T1, Monocarboxylate transporter 4 (Homo sapiens, UniProt O15427).
T1 sequence (O15427 whole entry): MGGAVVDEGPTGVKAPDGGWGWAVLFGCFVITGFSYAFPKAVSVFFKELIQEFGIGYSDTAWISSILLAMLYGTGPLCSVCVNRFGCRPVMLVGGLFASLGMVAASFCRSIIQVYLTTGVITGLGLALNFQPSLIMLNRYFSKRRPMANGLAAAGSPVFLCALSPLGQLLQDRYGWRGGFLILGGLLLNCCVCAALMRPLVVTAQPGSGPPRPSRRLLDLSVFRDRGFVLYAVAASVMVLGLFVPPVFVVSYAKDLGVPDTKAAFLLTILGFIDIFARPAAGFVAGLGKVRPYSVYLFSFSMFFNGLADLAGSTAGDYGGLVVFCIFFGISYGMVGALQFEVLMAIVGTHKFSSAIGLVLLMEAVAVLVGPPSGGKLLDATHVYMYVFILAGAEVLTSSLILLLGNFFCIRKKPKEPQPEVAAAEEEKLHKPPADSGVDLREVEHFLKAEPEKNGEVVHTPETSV
The series can be described thus: TP_TRANSPORTER: inhibition of L-Lactate uptake (L-Lactate:30mM) in Xenopus laevis oocytes. It is filed as functional, cell-based, Oocyte. Put shortly: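 Human MCT4 cRNA (12 ng) injected into collagenase-treated stage V–VI oocytes, cultured 48–72 h at 18°C. Oocytes loaded with 5 μM BCECF-AM, 30 min, room temperature. Single oocyte superfused in uptake buffer pH 7.4 (NaCl isosmotically replaced). Inhibitor added simultaneously with 30 mM L-lactate at increasing concentrations. Initial acidification rate from first-order fit, as % of uninhibited rate. K0.5 from non-competitive fit, n=4–5 oocytes.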

For series [2], the target named is T2, Monocarboxylate transporter 4 (Homo sapiens) (UniProt O15427).
T2 sequence (whole entry): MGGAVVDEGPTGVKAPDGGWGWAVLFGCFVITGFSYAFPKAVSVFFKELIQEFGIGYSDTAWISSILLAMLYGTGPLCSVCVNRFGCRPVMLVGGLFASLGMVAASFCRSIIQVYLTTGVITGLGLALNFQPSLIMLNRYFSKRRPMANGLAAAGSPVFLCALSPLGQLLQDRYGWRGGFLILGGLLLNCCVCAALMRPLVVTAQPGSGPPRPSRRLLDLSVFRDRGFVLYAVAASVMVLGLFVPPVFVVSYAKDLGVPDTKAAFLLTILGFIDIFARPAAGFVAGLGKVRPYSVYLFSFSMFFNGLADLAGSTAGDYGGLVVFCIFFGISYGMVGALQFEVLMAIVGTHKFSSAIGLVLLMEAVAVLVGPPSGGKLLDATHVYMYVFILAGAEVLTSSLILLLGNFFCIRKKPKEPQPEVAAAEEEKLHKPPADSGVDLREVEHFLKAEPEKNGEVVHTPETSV
The series is described as follows: (§1) TP_TRANSPORTER: uptake in Xenopus laevis oocytes. Format: functional, cell-based. The conditions noted are these: Oocyte. Put shortly: (§2)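 Stage V–VI oocytes were injected with 12 ng MCT4 or MCT1 cRNA and kept in Barth's medium at 18°C. They were assayed 48–72 h later after loading with 5 μM BCECF-AM (30 min, room temperature, pH 7.4 buffer). Single oocytes were superfused with monocarboxylate Na salt (isosmotic NaCl replacement). Initial acidification rate came from a first-order fit, normalised to L-lactate on the same oocyte, then Michaelis–Menten regression.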

Substrate in series [3]: COC(=O)[C@H](C)Cl
The description is as §1. The conditions noted are these: Oocyte. Format: functional, cell-based. Put shortly:
as §2

Substrate in series [4]: O=C(O)CCCl
Described as §1. Format: functional, cell-based. The conditions noted are these: Oocyte. Put shortly: as §2

Substrate in series [5]: CC(C)CC(=O)C(=O)O
Described as §1. Format: functional, cell-based. The conditions noted are these: Oocyte. The procedure, abridged: as §2

Substrate in series [6]: CC(O)C(=O)[O-].[Na+]
The description is as §1. Format: functional, cell-based. The conditions noted are these: Oocyte. The procedure, abridged: as §2

Substrate in series [7]: CCC(O)C(=O)O
The description is as §1. It is filed as functional, cell-based. The conditions noted are these: Oocyte. The procedure, abridged:
as §2

Substrate in series [8]: CCC(=O)C(=O)O
Described as §1. It is filed as functional, cell-based. The conditions noted are these: Oocyte. The procedure, abridged: as §2

One may read the IC50 as the concentration at which inhibition is half-maximal. A higher IC50 goes with lower potency. In general, Km refers to the substrate concentration at which the rate is half of its maximum.

In series [1], `N#C/C(=C\c1ccc(O)cc1)C(=O)O` [alpha-CYANO-4-HYDROXYCINNAMIC ACID] returned a concentration for half-maximal inhibition (IC50) of 991 µM.

In the case of `O=C(O)C(=O)Cc1ccccc1`, the Activity result in series [2] is “is not a substrate [-]”. On the same count and under the same terms, for `NC(=O)C(=O)O` the value was “is not a substrate [-]”. Molecule `O=C(CCc1ccc(O)cc1)c1c(O)cc(O)cc1O` [PHLORETIN] returned an IC50 in series [1] of 41 µM. Take `O=C(O)O`: the Activity entry in series [2] was “is not a substrate [-]”.

For the molecule `CC(C)Cn1c(=O)n(C)c(=O)c2[nH]cnc21` [ISOBUTYLMETHYLXANTHINE], in series [1], the IC50 is 970 µM.

As to `O=C(O)CCCO`, the Activity result in series [2] was “is not a substrate [-]”. `O=C(O)c1cc([N+](=O)[O-])ccc1NCCCc1ccccc1` [5-NITRO-2-PHENYLPROPYLAMINOBENZOIC ACID [NPPB]] yielded an IC50 in series [1] of 240 µM.

Consider `O=CC(=O)O`, for which, in series [2], the Activity result was “is not a substrate [-]”. `O=C[O-].[Na+]`: the Activity result in series [2] is “is not a substrate [-]”.

With p-Chloromercuribenzenesulfonate, inhibition in series [1] (oocyte) was half-maximal at 21 µM (IC50).

B1: Monocarboxylate transporter 4 (Homo sapiens), O15427 (protein)
chain: MGGAVVDEGPTGVKAPDGGWGWAVLFGCFVITGFSYAFPKAVSVFFKELIQEFGIGYSDTAWISSILLAMLYGTGPLCSVCVNRFGCRPVMLVGGLFASLGMVAASFCRSIIQVYLTTGVITGLGLALNFQPSLIMLNRYFSKRRPMANGLAAAGSPVFLCALSPLGQLLQDRYGWRGGFLILGGLLLNCCVCAALMRPLVVTAQPGSGPPRPSRRLLDLSVFRDRGFVLYAVAASVMVLGLFVPPVFVVSYAKDLGVPDTKAAFLLTILGFIDIFARPAAGFVAGLGKVRPYSVYLFSFSMFFNGLADLAGSTAGDYGGLVVFCIFFGISYGMVGALQFEVLMAIVGTHKFSSAIGLVLLMEAVAVLVGPPSGGKLLDATHVYMYVFILAGAEVLTSSLILLLGNFFCIRKKPKEPQPEVAAAEEEKLHKPPADSGVDLREVEHFLKAEPEKNGEVVHTPETSV
Take B1: the Km in series [3] is 46 mM; in series [4], 51 mM; in series [5], 95 mM; in series [6], 28 mM; in series [7], 56 mM; in series [8] it was 57 mM.
